Data from the RNAGym collection of RNA variant scans (doi:10.1126/science.aae0568).
This sample holds only a part of the variants without activity.

B1: tRNA (parent)
chain: GUUCCGUUGGCGUAAUGGUAACGCGUCUCCCUCCUAAGGAGAAGACUGCGGGUUCGAGUCCCGUACGGAACG

Variants of: B1
Assay: yeast fitness relative to wild type (ratio to wild type); higher = fitter; tRNA-Arg(CCU), competitive growth, 37 C, YPD
How it was run: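 Variants of the tRNA-Arg(CCU) gene, chemically synthesised with a 3% per-site mutation rate at 69 sites, were placed at the native genomic locus in Saccharomyces cerevisiae. The pooled strains were competed in YPD at 37°C for 24 hours in six parallel replicates. Gene amplicons from the start population and from each end population were read by 100-nucleotide paired-end sequencing. Darwinian fitness relative to wild type came from changes in genotype frequencies; genotypes needed ≥ 100 starting reads, and estimates < 0.5 were set to 0.5.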

Going from U13C A21C G50A to U13C G48C A65G, the yeast fitness rises from 0.509 to 0.655.

Going from U13C U28G U54A C62A to U13G G25A U59C, the yeast fitness rises from 0.624 to 0.681.

Going from U13G A36G G68C to U13C C29A, the yeast fitness rises from at most 0.5 to 0.618.

Going from U13C C31G A40C A42G G51A to U13G C29U G48A G56A, the yeast fitness falls from 0.578 to 0.55.

First: U13G G58C G67C
Second: A14C A20G C27U U64A G67A
The yeast fitness of the first is higher: 0.603 for the first, 0.566 for the second.

First: A14C A20U G25C A43C C66U
Second: U13C C62G
The yeast fitness of the first is lower: at most 0.5 for the first, 0.804 for the second.

Compared with U13G A45U C55G, A14C C27U C55G A70U is higher in yeast fitness: at most 0.5 for the first, 0.613 for the second.

First: U13C G44C G58A G68A
Second: U13C G18C
The yeast fitness of the first is lower: 0.572 for the first, 0.618 for the second.

First: U13C G52A A69U
Second: U13C A40U C62A
The yeast fitness of the first is higher: 0.689 for the first, 0.557 for the second.

Compared with U13G U32A C46U, A14C C27G C46G is higher in yeast fitness: 0.577 for the first, 0.619 for the second.

U13C A57U C62U and A14C A21U C24A A37U A45U cannot be ordered by yeast fitness: at most 0.5 for the first, at most 0.5 for the second.

Compared with U13G A15C C30G C34A U35A U53C A57U C60G, U13C C31U A57G U64A C66A A69C is lower in yeast fitness: 0.564 for the first, at most 0.5 for the second.

A14C A20C C34A A42U and U13G U28G A57U A65C A69C cannot be ordered by yeast fitness: at most 0.5 for the first, at most 0.5 for the second.

U13G C31G A43U C46G A70U and U13C A14G C24G G52A C55G A69U cannot be ordered by yeast fitness: at most 0.5 for the first, at most 0.5 for the second.

Going from U13G U32C C33U C62U A65G to U13C C31A C55A, the yeast fitness rises from at most 0.5 to 0.565.

Going from U13G U28G C61U to U13C A14G C24G C49G A69G, the yeast fitness falls from 0.523 to at most 0.5.

First: U13G A37C U47A A70G
Second: U13G A65C A70G
The yeast fitness of the first is lower: at most 0.5 for the first, 0.619 for the second.

Going from U13C G18C G50C A57U C62U to U13G C30A, the yeast fitness rises from 0.578 to 0.715.

First: U13C C31U A69U
Second: U13C G25C C31G
The yeast fitness of the first is lower: 0.835 for the first, 0.877 for the second.

First: U13G U28A C49A C55U C60U C61U
Second: U13C U47C C62U
The yeast fitness of the first is lower: at most 0.5 for the first, 0.715 for the second.

First: A14C C27A C31A
Second: U13C A20G C49A U59C C62U A65U A70C
The yeast fitness of the first is higher: 0.588 for the first, 0.53 for the second.

First: U13C A15G G39A
Second: A14C A21C C46A
The yeast fitness of the first is lower: 0.593 for the first, 0.604 for the second.

A14C A36G C62U and A14C A36G C62A cannot be ordered by yeast fitness: at most 0.5 for the first, at most 0.5 for the second.

Compared with U13C A20G A37U C61A, U13G A37C is higher in yeast fitness: at most 0.5 for the first, 0.65 for the second.

First: A14C C24U A36G
Second: U13C G23C U47C
The yeast fitness of the first is higher: 0.591 for the first, at most 0.5 for the second.

A14C A42U G44C and U13C A15U C46A C66U cannot be ordered by yeast fitness: at most 0.5 for the first, at most 0.5 for the second.

A14C C27U C46U A70G and U13C C24G C30A U47C cannot be ordered by yeast fitness: at most 0.5 for the first, at most 0.5 for the second.

Compared with U13C C22U G38C G51A A57C, U13C G58C A69U is higher in yeast fitness: at most 0.5 for the first, 0.7 for the second.

U13C C30G C31A and A14C C24U C31U A40U G44A cannot be ordered by yeast fitness: at most 0.5 for the first, at most 0.5 for the second.

A14C A43C A57G C66U and A14C A40C G68A cannot be ordered by yeast fitness: at most 0.5 for the first, at most 0.5 for the second.

Going from U13C A14U C31G G50A A65C to U13C U26C C31U, the yeast fitness rises from 0.531 to 0.784.

A14C C22G G25C G44A and A14C A43G A69C cannot be ordered by yeast fitness: at most 0.5 for the first, at most 0.5 for the second.

Compared with U13C A37U, U13C G52A C55G A69U is lower in yeast fitness: 0.543 for the first, at most 0.5 for the second.

A14C C22A U59C C62A and A14C C22G A37C cannot be ordered by yeast fitness: at most 0.5 for the first, at most 0.5 for the second.

U13C U16C A57G G68A A69G and A14C A36G A69C cannot be ordered by yeast fitness: at most 0.5 for the first, at most 0.5 for the second.

First: U13G C34U A37U
Second: U13C U19A A42C G50C
The yeast fitness of the first is lower: at most 0.5 for the first, 0.619 for the second.

U13G A36U A40C and U13C C27G A36G U54G cannot be ordered by yeast fitness: at most 0.5 for the first, at most 0.5 for the second.

First: A14C C24A C27G C46G A65G
Second: U13G G39C
The yeast fitness of the first is lower: at most 0.5 for the first, 0.735 for the second.

A14C A57U C61U and A14C C24G G39A A43G cannot be ordered by yeast fitness: at most 0.5 for the first, at most 0.5 for the second.

Compared with U13C G50U, U13G A57C is lower in yeast fitness: 0.81 for the first, 0.599 for the second.

First: U13G G18C C30U C33G U47G
Second: U13C A20C A21C C46G
The yeast fitness of the first is higher: 0.578 for the first, at most 0.5 for the second.

Going from U13C A36U U64C to U13G C46U A65G, the yeast fitness rises from at most 0.5 to 0.773.

First: U13C C22A U32A A36G A43U
Second: A14C C24U C31G A36U
The yeast fitness of the first is lower: at most 0.5 for the first, 0.664 for the second.

Compared with U13G C22U C31A, U13G A21U C22G U35A A65G is lower in yeast fitness: 0.552 for the first, at most 0.5 for the second.

Compared with A14C C24U C29U A40U G68U, A14C C24A U32G G41C is higher in yeast fitness: at most 0.5 for the first, 0.501 for the second.

A14C A43G U59C C62A and A14C C22U C66U cannot be ordered by yeast fitness: at most 0.5 for the first, at most 0.5 for the second.

First: A14C A57G A69U
Second: U13C G41C
The yeast fitness of the first is lower: at most 0.5 for the first, 0.761 for the second.

U13C G23C C29G A43U G50A A65C and A14C A36U C60U A69U cannot be ordered by yeast fitness: at most 0.5 for the first, at most 0.5 for the second.

Compared with U13C C24G U26A C55G C66A, U13C C31U G50C is lower in yeast fitness: 0.561 for the first, at most 0.5 for the second.

Compared with U13C C29A C33A U35C G51A, U13C U47G is higher in yeast fitness: at most 0.5 for the first, 0.625 for the second.

Compared with U13C G44A C49U, U13G A42C U54A G67C A69U is lower in yeast fitness: 0.799 for the first, at most 0.5 for the second.

U13G A20U U53C C62U and A14C C27G C46G C55G cannot be ordered by yeast fitness: at most 0.5 for the first, at most 0.5 for the second.

Going from U13G U26G C33G U47A to A14C A40U A43C, the yeast fitness falls from 0.602 to 0.564.

Compared with U13C A20G C46U U47A, U13C C31U U47G is higher in yeast fitness: at most 0.5 for the first, 0.562 for the second.

First: U13G C22G C27A C61U
Second: U13C G18A A43U
The yeast fitness of the first is lower: at most 0.5 for the first, 0.627 for the second.

Compared with A14C C29G, U13G C31A is higher in yeast fitness: at most 0.5 for the first, 0.833 for the second.

Compared with U13G U54A G68C, U13C C31U A70C is higher in yeast fitness: at most 0.5 for the first, 0.756 for the second.

A14C A20G C22U C49G G56C and U13C A20G G39A G48C cannot be ordered by yeast fitness: at most 0.5 for the first, at most 0.5 for the second.

U13G C24G G51A and U13C A36C C66U cannot be ordered by yeast fitness: at most 0.5 for the first, at most 0.5 for the second.

First: U13C C27G A40U C66U
Second: U13C G67U
The yeast fitness of the first is lower: 0.538 for the first, 0.719 for the second.

Going from U13C G67C to U13C G67A, the yeast fitness rises from 0.771 to 0.848.

Going from U13G C24U G56A to U13C C33A G41A A45C U59C A65U, the yeast fitness falls from 0.612 to at most 0.5.

Going from U13C A15U G23A C33A A42G G56A to U13G C27A, the yeast fitness rises from at most 0.5 to 0.628.

First: A14C A69G
Second: U13C G51A A65C
The yeast fitness of the first is higher: 0.692 for the first, at most 0.5 for the second.

Compared with U13C G38C, U13C A65G is higher in yeast fitness: 0.644 for the first, 0.956 for the second.

A14C A37C U54C and U13C C33U A45G G50A C66A G68A A70U cannot be ordered by yeast fitness: at most 0.5 for the first, at most 0.5 for the second.

Going from U13C C34U G48C C61U G67A to A14C C22G G63A, the yeast fitness rises from at most 0.5 to 0.642.

Compared with U13C C29G C62U A69C, U13C A43U is higher in yeast fitness: 0.537 for the first, 1.04 for the second.

Compared with U13C A43C, U13C G52C U53A C55G A69U is lower in yeast fitness: 1.28 for the first, at most 0.5 for the second.

Going from A14C A40C U64C to U13C G63C, the yeast fitness rises from 0.622 to 0.742.

Going from A14C C22A A37U to U13G A42C U64C, the yeast fitness rises from 0.646 to 0.715.

A14C C24G A42G and A14C C24U A57G C60U G68C cannot be ordered by yeast fitness: at most 0.5 for the first, at most 0.5 for the second.

U13G U35G A40G C61A and A14C A45C C49G U54C C66U cannot be ordered by yeast fitness: at most 0.5 for the first, at most 0.5 for the second.

Going from U13C A37C U53C to U13G U32G A45G C49U A70U, the yeast fitness falls from 0.599 to at most 0.5.

First: U13G G48A
Second: U13C C27G U35G C49G A57C
The yeast fitness of the first is higher: 0.986 for the first, at most 0.5 for the second.

Going from U13C A36C A43C C60A to U13C G25A C31U G38C, the yeast fitness rises from 0.566 to 0.659.

Compared with U13G G17U U28A G41C U64G, U13C C22G G68C is higher in yeast fitness: at most 0.5 for the first, 0.542 for the second.

U13C C22G G68U and U13C C29A G51C G63A cannot be ordered by yeast fitness: at most 0.5 for the first, at most 0.5 for the second.

Compared with U13G U26G G52A, U13C A43U G56A is higher in yeast fitness: at most 0.5 for the first, 0.797 for the second.

Going from A14C C22G G25C G44A C61G to U13G U28A C30A C61G, the yeast fitness falls from 0.543 to at most 0.5.

Going from A14C A45U A70G to U13C A21C C55U A69C, the yeast fitness falls from 0.561 to at most 0.5.

Compared with U13G G68A, A14C A42U C55G is lower in yeast fitness: 0.798 for the first, at most 0.5 for the second.

U13G U28A C30A and A14C A42G A57U cannot be ordered by yeast fitness: at most 0.5 for the first, at most 0.5 for the second.

With A14C C29U A36G A45U the yeast fitness was 0.543.
